Laboratory results from ChEMBL document CHEMBL4330069, “Boosting the efficacy of anti-MRSA β-lactam antibiotics via an easily accessible, non-cytotoxic and orally bioavailable FtsZ inhibitor” (Eur J Med Chem, 2019).
In brackets after ≈: the same amount, converted by molar mass.

What was measured:
Type in all cases: functional
[1] = system: Staphylococcus aureus; test: Synergistic antibacterial activity against multidrug-resistant Staphylococcus aureus isolate 200 assessed as fractional Inhibitory concentration index in presence of amoxicillin by broth microdilution assay
Summary of the method: (§1)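 CLSI broth microdilution run on clinical MRSA isolates with each β-lactam alone, the test agent alone, and the two combined; agents dissolved in DMSO. Growth inhibition was read by eye. FIC index = FIC(compound) + FIC(β-lactam), where each FIC is the MIC in combination divided by the MIC alone. An index ≤0.5 was taken as synergy.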

[2] = system: Staphylococcus aureus; test: Synergistic antibacterial activity against multidrug-resistant Staphylococcus aureus isolate 757 in presence of amoxicillin by broth microdilution assay
[3] = system: Staphylococcus aureus; test: Synergistic antibacterial activity against multidrug-resistant Staphylococcus aureus isolate 1136 assessed as fractional Inhibitory concentration index in presence of methicillin by broth microdilution assay; summary of the method: as §1
[4] = system: Staphylococcus aureus; test: Synergistic antibacterial activity against multidrug-resistant Staphylococcus aureus isolate 2490 in presence of cloxacillin by broth microdilution assay
Summary of the method: (§2)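 Clinical MRSA isolate panel; compound and β-lactam tested alone and in combination by CLSI broth microdilution, compounds dissolved in DMSO, growth inhibition scored by eye, run in duplicate. FIC index = FIC(compound) + FIC(drug), each the MIC in combination divided by the MIC alone; an index ≤ 0.5 was called synergy.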

[5] = system: Staphylococcus aureus; test: Synergistic antibacterial activity against multidrug-resistant Staphylococcus aureus isolate 2895 assessed as fractional Inhibitory concentration index in presence of methicillin by broth microdilution assay
[6] = system: Staphylococcus aureus; test: Synergistic antibacterial activity against multidrug-resistant Staphylococcus aureus isolate 2224 assessed as fractional Inhibitory concentration index in presence of meropenem by broth microdilution assay; summary of the method: as §1
[7] = system: Staphylococcus aureus; test: Synergistic antibacterial activity against multidrug-resistant Staphylococcus aureus isolate 417 assessed as fractional Inhibitory concentration index in presence of cefuroxime by broth microdilution assay
[8] = system: Staphylococcus aureus; test: Synergistic antibacterial activity against multidrug-resistant Staphylococcus aureus isolate 774 assessed as fractional Inhibitory concentration index in presence of cloxacillin by broth microdilution assay
[9] = system: Staphylococcus aureus; test: Synergistic antibacterial activity against multidrug-resistant Staphylococcus aureus isolate 256 in presence of amoxicillin by broth microdilution assay
Summary of the method: (§3)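 CLSI broth microdilution on clinical MRSA isolates. MICs were measured for the β-lactam alone, the test agent alone and the two combined. Compounds were dissolved in DMSO, and growth inhibition was scored by eye. FIC index is the sum, over both agents, of MIC in combination divided by MIC alone. An FIC index ≤0.5 was taken as synergy.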

[10] = system: Staphylococcus aureus; test: Synergistic antibacterial activity against multidrug-resistant Staphylococcus aureus isolate 2901 in presence of methicillin by broth microdilution assay; summary of the method: as §3
[11] = system: Staphylococcus aureus; test: Synergistic antibacterial activity against multidrug-resistant Staphylococcus aureus isolate 200 in presence of cefuroxime by broth microdilution assay; summary of the method: as §2
[12] = system: Staphylococcus aureus; test: Antibacterial activity against multidrug-resistant Staphylococcus aureus isolate 3580 by broth microdilution assay
Summary of the method: (§4)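 Broth microdilution MIC per CLSI guidelines against clinical MRSA isolates, for β-lactams and test compound alone and in combination. Compounds were dissolved in DMSO. Growth was read by eye, in duplicate. FIC index = FIC(compound) + FIC(drug); synergy defined as FIC index ≤0.5.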

[13] = system: Staphylococcus aureus; test: Synergistic antibacterial activity against multidrug-resistant Staphylococcus aureus isolate 85 assessed as fractional Inhibitory concentration index in presence of meropenem by broth microdilution assay
[14] = system: Staphylococcus aureus; test: Synergistic antibacterial activity against multidrug-resistant Staphylococcus aureus isolate 200 assessed as fractional Inhibitory concentration index in presence of cefuroxime by broth microdilution assay; summary of the method: as §1
[15] = system: Staphylococcus aureus; test: Synergistic antibacterial activity against multidrug-resistant Staphylococcus aureus isolate 231 in presence of amoxicillin by broth microdilution assay; summary of the method: as §2
[16] = system: Staphylococcus aureus; test: Synergistic antibacterial activity against multidrug-resistant Staphylococcus aureus isolate 2895 in presence of cefuroxime by broth microdilution assay; summary of the method: as §3
[17] = system: Staphylococcus aureus; test: Synergistic antibacterial activity against multidrug-resistant Staphylococcus aureus isolate 1749 in presence of cloxacillin by broth microdilution assay; summary of the method: as §2
[18] = system: Staphylococcus aureus; test: Synergistic antibacterial activity against multidrug-resistant Staphylococcus aureus isolate 254 assessed as fractional Inhibitory concentration index in presence of meropenem by broth microdilution assay
[19] = system: Staphylococcus aureus; test: Synergistic antibacterial activity against multidrug-resistant Staphylococcus aureus isolate 2728 in presence of meropenem by broth microdilution assay; summary of the method: as §3
[20] = system: Staphylococcus aureus; test: Synergistic antibacterial activity against multidrug-resistant Staphylococcus aureus isolate 3411 in presence of amoxicillin by broth microdilution assay; summary of the method: as §3
[21] = system: Staphylococcus aureus; test: Synergistic antibacterial activity against multidrug-resistant Staphylococcus aureus isolate 2901 in presence of cloxacillin by broth microdilution assay; summary of the method: as §3
[22] = system: Staphylococcus aureus; test: Synergistic antibacterial activity against multidrug-resistant Staphylococcus aureus isolate 3267 in presence of meropenem by broth microdilution assay; summary of the method: as §3
[23] = system: Staphylococcus aureus; test: Synergistic antibacterial activity against multidrug-resistant Staphylococcus aureus isolate 3267 assessed as fractional Inhibitory concentration index in presence of cefuroxime by broth microdilution assay
[24] = system: Staphylococcus aureus; test: Synergistic antibacterial activity against multidrug-resistant Staphylococcus aureus isolate 2490 in presence of meropenem by broth microdilution assay; summary of the method: as §2
[25] = system: Staphylococcus aureus; test: Synergistic antibacterial activity against multidrug-resistant Staphylococcus aureus isolate 774 in presence of meropenem by broth microdilution assay
[26] = system: Staphylococcus aureus; test: Synergistic antibacterial activity against multidrug-resistant Staphylococcus aureus isolate 417 assessed as fractional Inhibitory concentration index in presence of amoxicillin by broth microdilution assay
[27] = system: Staphylococcus aureus; test: Synergistic antibacterial activity against multidrug-resistant Staphylococcus aureus isolate 2895 in presence of cloxacillin by broth microdilution assay; summary of the method: as §3
[28] = system: Staphylococcus aureus; test: Synergistic antibacterial activity against multidrug-resistant Staphylococcus aureus isolate 200 assessed as fractional Inhibitory concentration index in presence of cloxacillin by broth microdilution assay; summary of the method: as §1
[29] = system: Staphylococcus aureus; test: Synergistic antibacterial activity against multidrug-resistant Staphylococcus aureus isolate 254 assessed as fractional Inhibitory concentration index in presence of amoxicillin by broth microdilution assay
[30] = system: Staphylococcus aureus; test: Synergistic antibacterial activity against multidrug-resistant Staphylococcus aureus isolate 1344 in presence of cefuroxime by broth microdilution assay; summary of the method: as §2
[31] = system: Staphylococcus aureus; test: Synergistic antibacterial activity against multidrug-resistant Staphylococcus aureus isolate 254 in presence of cefuroxime by broth microdilution assay; summary of the method: as §3
[32] = system: Staphylococcus aureus; test: Antibacterial activity against multidrug-resistant Staphylococcus aureus isolate 1449 by broth microdilution assay; summary of the method: as §4
[33] = system: Staphylococcus aureus; test: Synergistic antibacterial activity against multidrug-resistant Staphylococcus aureus isolate 2919 assessed as fractional Inhibitory concentration index in presence of cefuroxime by broth microdilution assay
[34] = system: Staphylococcus aureus; test: Synergistic antibacterial activity against multidrug-resistant Staphylococcus aureus isolate 85 in presence of meropenem by broth microdilution assay
[35] = system: Staphylococcus aureus; test: Synergistic antibacterial activity against multidrug-resistant Staphylococcus aureus isolate 358 in presence of amoxicillin by broth microdilution assay
[36] = system: Staphylococcus aureus; test: Synergistic antibacterial activity against multidrug-resistant Staphylococcus aureus isolate 3580 in presence of amoxicillin by broth microdilution assay
[37] = system: Staphylococcus aureus; test: Synergistic antibacterial activity against multidrug-resistant Staphylococcus aureus isolate 2728 in presence of methicillin by broth microdilution assay; summary of the method: as §3
[38] = system: Staphylococcus aureus; test: Synergistic antibacterial activity against multidrug-resistant Staphylococcus aureus isolate 1449 assessed as fractional Inhibitory concentration index in presence of cloxacillin by broth microdilution assay; summary of the method: as §1
[39] = system: Staphylococcus aureus; test: Synergistic antibacterial activity against multidrug-resistant Staphylococcus aureus isolate 2224 in presence of cloxacillin by broth microdilution assay; summary of the method: as §2

CCCCCCCCCNc1ccc(F)c(C(N)=O)c1F
fractional inhibitory concentration index (FICI) [1]: 0 | MIC [2]: 2 µg/mL | fractional inhibitory concentration index (FICI) [3]: 0.3 | MIC [4]: 1 µg/mL | fractional inhibitory concentration index (FICI) [5]: 0.3 | fractional inhibitory concentration index (FICI) [6]: 4 | fractional inhibitory concentration index (FICI) [7]: 0.1 | fractional inhibitory concentration index (FICI) [8]: 0.5 | MIC [9]: 16 µg/mL | MIC [10]: 2 µg/mL | MIC [11]: 2 µg/mL | MIC [12]: 32 µg/mL (≈ 107 µM) | fractional inhibitory concentration index (FICI) [13]: 4 | fractional inhibitory concentration index (FICI) [14]: 1 | MIC [15]: 4 µg/mL | MIC [16]: 4 µg/mL | MIC [17]: 0.5 µg/mL | fractional inhibitory concentration index (FICI) [18]: 1.5 | MIC [19]: 4 µg/mL | MIC [20]: 4 µg/mL | MIC [21]: 0.5 µg/mL | MIC [22]: 8 µg/mL | fractional inhibitory concentration index (FICI) [23]: 0 | MIC [24]: 4 µg/mL | MIC [25]: 4 µg/mL | fractional inhibitory concentration index (FICI) [26]: 0.3 | MIC [27]: 2 µg/mL | fractional inhibitory concentration index (FICI) [28]: 1 | fractional inhibitory concentration index (FICI) [29]: 0.6 | MIC [30]: 4 µg/mL | MIC [31]: 4 µg/mL | MIC [32]: 4 µg/mL (≈ 13.4 µM) | fractional inhibitory concentration index (FICI) [33]: 0.3 | MIC [34]: 8 µg/mL | MIC [35]: 4 µg/mL | MIC [36]: 8 µg/mL | MIC [37]: 4 µg/mL | fractional inhibitory concentration index (FICI) [38]: 0.6 | MIC [39]: 2 µg/mL
